Here are results for ten compounds from ChEMBL document CHEMBL1759888, “Biological evaluation of polyhalo 1,3-diazaheterocycle fused isoquinolin-1(2H)-imine derivatives” (Eur J Med Chem, 2011).

Each structure is given as a SMILES string. Values after ≈ are worked out from the molar mass of the structure shown.

For series [1], the system named is A-431. The series can be described thus: Anticancer activity against human A431 cells after 72 hrs by MTT assay. The settings on record: A-431, 72 h. Background: Tetrazolium assays rely on reduction of a dye to a coloured formazan, in cell work by metabolically active cells.
Series [2] deals with H22. The series can be described thus: Antitumor activity against mouse H22 cells xenografted in Kunming mouse assessed as tumor growth inhibition rate at 35 mg/kg, po administered for 10 days relative to control. It is filed as functional. The settings on record: H22, 240 h. Put shortly:
(§1)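 Tumour cells taken in exponential growth and inoculated subcutaneously into the right flank axilla. Mice randomised, 10 per group. Compound in 0.5% CMC-Na given intragastrically daily for 10 days. Solvent control got an equal volume of vehicle; positive control got cyclophosphamide 20 mg/kg i.p. in saline. Tumours weighed at sacrifice; inhibition rate calculated against solvent control.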

The subject of series [3] is H22. The series can be described thus: Antitumor activity against mouse H22 cells xenografted in Kunming mouse assessed as tumor growth inhibition rate at 140 mg/kg, po administered for 10 days relative to control. Format: functional. Conditions: H22, 240 h. Put shortly:
as §1

The subject of series [4] is K562. The series can be described thus: Anticancer activity against human K562 cells after 48 hrs by MTT assay. Conditions: K562, 48 h.
Series [5] deals with CCRF S-180. The series can be described thus: Antitumor activity against mouse S180 cells xenografted in po dosed Kunming mouse assessed as tumor tumor growth inhibition rate administered for 10 days relative to control. Format: functional, organism-based. The essentials: as §1
For series [6], the system named is Mus musculus. Briefly: Toxicity in Kunming mouse assessed as mouse mortality at 5000 mg/kg, po administered in 24 hr duration measured after 7 days. On the set-up: dose 5000 mg/kg, route oral. Conditions: in vivo, 168 h. Format: organism-based. The essentials: (§2)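 Acute toxicity test in Kunming mice (18–22 g), each group treated with one compound. The compound was given orally within 24 h, and mice were then monitored continuously for up to 7 days for abnormal behaviour or death.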

Series [7] is described as follows: Lipophilicity, log P of the compound. It is filed as physicochemical. Conditions: octanol/water.
For series [8], the system named is HL-60. Briefly: Anticancer activity against human HL60 cells after 48 hrs by MTT assay. Conditions: HL-60, 48 h.
Series [9] has as its system CCRF S-180. Briefly: Antitumor activity against mouse S180 cells xenografted in Kunming mouse assessed as tumor growth inhibition rate at 60 mg/kg, po administered for 10 days relative to control. Format: functional. The settings on record: CCRF S-180, 240 h. Put shortly: as §1
Series [10] concerns SK-OV-3. The series can be described thus: Anticancer activity against human SKOV3 cells after 72 hrs by MTT assay. The settings on record: SK-OV-3, 72 h.
The test system of series [11] is H22. Briefly: Antitumor activity against mouse H22 cells xenografted in Kunming mouse assessed as tumor growth inhibition rate at 70 mg/kg, po administered for 10 days relative to control. Format: functional. The settings on record: H22, 240 h. Put shortly:
as §1

Series [12] has as its system CCRF S-180. Briefly: Antitumor activity against mouse S180 cells xenografted in Kunming mouse assessed as tumor growth inhibition rate at 20 mg/kg, po administered for 10 days relative to control. Format: functional. The settings on record: CCRF S-180, 240 h. The essentials:
as §1

The test system of series [13] is HepG2. Briefly: Anticancer activity against human HepG2 cells after 72 hrs by MTT assay. Conditions: HepG2, 72 h.
The test system of series [14] is CCRF S-180. Briefly: Antitumor activity against mouse S180 cells xenografted in Kunming mouse assessed as tumor growth inhibition rate at 180 mg/kg, po administered for 10 days relative to control. Conditions: CCRF S-180, 240 h. It is filed as functional. Put shortly:
as §1

Series [15] concerns H22. The series can be described thus: Antitumor activity against mouse H22 cells xenografted in Kunming mouse assessed as tumor growth inhibition rate at 30 mg/kg, po administered for 10 days relative to control. Format: functional. The settings on record: H22, 240 h. The essentials:
as §1

For series [16], the system named is Mus musculus. The series can be described thus: Toxicity in Kunming mouse assessed as mouse mortality at 4500 mg/kg, po administered in 24 hr duration measured after 7 days. It is filed as organism-based. On the set-up: dose 4500 mg/kg, route oral. The settings on record: in vivo, 168 h. Put shortly:
as §2

Series [17] concerns CCRF S-180. The series can be described thus: Antitumor activity against mouse S180 cells xenografted in Kunming mouse assessed as tumor growth inhibition rate at 90 mg/kg, po administered for 10 days relative to control. Format: functional. Conditions: CCRF S-180, 240 h. Put shortly:
as §1

In series [18] the test system is CCRF S-180. The series can be described thus: Antitumor activity against mouse S180 cells xenografted in Kunming mouse assessed as tumor growth inhibition rate at 30 mg/kg, po administered for 10 days relative to control. The settings on record: CCRF S-180, 240 h. Format: functional. Put shortly: as §1
For series [19], the system named is CCRF S-180. Briefly: Antitumor activity against mouse S180 cells xenografted in Kunming mouse assessed as tumor tumor growth inhibition rate at 10 mg/kg, po administered for 10 days relative to control. Format: functional. Conditions: CCRF S-180, 240 h. The essentials: as §1
In series [20] the test system is H22. Briefly: Antitumor activity against mouse H22 cells xenografted in Kunming mouse assessed as tumor growth inhibition rate at 10 mg/kg, po administered for 10 days relative to control. Format: functional. The settings on record: H22, 240 h. Put shortly:
as §1

In series [21] the test system is H22. The series can be described thus: Antitumor activity against mouse H22 cells xenografted in Kunming mouse assessed as tumor growth inhibition rate at 80 mg/kg, po administered for 10 days relative to control. Conditions: H22, 240 h. Format: functional. The essentials:
as §1

Series [22] deals with H22. The series can be described thus: Antitumor activity against mouse H22 cells xenografted in Kunming mouse assessed as tumor growth inhibition rate at 240 mg/kg, po administered for 10 days relative to control. Format: functional. The settings on record: H22, 240 h. The essentials: as §1
The subject of series [23] is H22. The series can be described thus: Antitumor activity against mouse H22 cells xenografted in Kunming mouse assessed as tumor growth inhibition rate at 20 mg/kg, po administered for 10 days relative to control. It is filed as functional. Conditions: H22, 240 h. The essentials: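 H22 tumour cells were harvested in exponential growth and inoculated subcutaneously into the right flank axilla. Mice were randomised into groups of 10. Test compound in 0.5% CMC-Na was given intragastrically daily for 10 days. Solvent controls got an equal volume of CMC-Na, and positive controls got cyclophosphamide 20 mg/kg ip in saline. Tumours were weighed at sacrifice to give the inhibition rate.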

`COc1ccc(C(=O)c2c3n(c(=N)c4c(F)c(C#N)c(F)c(F)c24)CCCN3)cc1`: the IC50 (commonly the point on the concentration scale where inhibition reaches its midpoint) in [1] was 1.1 µg/mL (≈ 2.67 µM); in series [4], 0.01 µg/mL (≈ 0.0243 µM); in series [8] it was 0.02 µg/mL (≈ 0.0485 µM); in [10] it was 2.6 µg/mL (≈ 6.31 µM); in series [13], 0.8 µg/mL (≈ 1.94 µM). Further, the inhibition in vivo (as a rule, the percentage by which the read-out fell short of the control) at 35 mg/kg in [2] was 34.7%. In series [3], the inhibition in vivo at 140 mg/kg came to 29.3%. In addition, the inhibition result in series [5] is “Dose-dependent effect”. The Activity result in series [6] is “Non-toxic”. For the same compound, the logP (in general, the decadic logarithm of the partition coefficient of the neutral form, usually between octanol and water) in series [7] worked out at 2.7. Further, the inhibition in vivo at 60 mg/kg in series [9] came out at 38%. In series [11], the inhibition in vivo at 70 mg/kg stood at 45.6%. In series [12], the inhibition in vivo at 20 mg/kg came out at 35.9%. Also, in [14], the inhibition in vivo at 180 mg/kg worked out at 19.1%.
For the compound `CCOC(=O)c1c2n(c(=N)c3c(F)c(C#N)c(F)c(F)c13)CCN2`, the IC50 in [1] came to 3.4 µg/mL (≈ 10.1 µM); in series [4], 0.0005 µg/mL (≈ 0.00149 µM); in [8], 0.02 µg/mL (≈ 0.0595 µM); in series [10], 0.04 µg/mL (≈ 0.119 µM); in series [13], 0.4 µg/mL (≈ 1.19 µM). Further, the inhibition in vivo at 30 mg/kg in series [15] was 27.5%; in [18], 54.2%. Moreover, in series [5], the inhibition entry was “Dose-dependent effect”. The compound also returned a lipophilicity (logP) in series [7] of 2.04. The Activity result in [16] is “Toxic”. Moreover, the inhibition in vivo at 90 mg/kg in [17] was determined as 26.6%. Moreover, the figures for the inhibition in vivo at 10 mg/kg in series [19] and in series [20] were 39.2% and 11.4%, respectively.
For `N#Cc1c(F)c(Cl)c2c(C(=O)c3ccccc3)c3n(c(=N)c2c1F)CCCN3`, the IC50 in series [1] amounted to 0.5 µg/mL (≈ 1.25 µM); in series [4], 0.03 µg/mL (≈ 0.0752 µM); in series [8], 0.01 µg/mL (≈ 0.0251 µM); in series [10], 1.2 µg/mL (≈ 3.01 µM); in [13] it was 0.3 µg/mL (≈ 0.752 µM). Also, the inhibition in vivo at 80 mg/kg in series [21] was found to be 28.2%. Besides, the inhibition in vivo at 240 mg/kg in series [22] is 0%. The inhibition result in [5] is “Dose-dependent effect”. Moreover, the Activity entry in series [6] is reported as “Non-toxic”. In series [7], this compound had a logP of 3.35. Moreover, the inhibition in vivo at 60 mg/kg in [9] was 41.1%. Moreover, the inhibition in vivo at 20 mg/kg was 42.8% in series [12] and 12.1% in [23]. The inhibition in vivo at 180 mg/kg in series [14] turned out to be 52.8%.
Regarding `COc1ccc(C(=O)c2c3n(c(=N)c4c(Cl)c(C#N)c(Cl)c(Cl)c24)CCCN3)cc1`, the IC50 was determined as 56.9 µg/mL (≈ 123 µM) in series [1]; 1.4 µg/mL (≈ 3.03 µM) in [4]; 4.4 µg/mL (≈ 9.53 µM) in [8]; 67.2 µg/mL (≈ 146 µM) in [10]; 400 µg/mL (≈ 866 µM) in series [13]. Besides, in [7], the logP was determined as 4.1.
As to `CC(=O)c1c2n(c(=N)c3c(F)c(C#N)c(F)c(Cl)c13)CCN2`, the IC50 in series [1] stood at 20.4 µg/mL (≈ 63.2 µM); in [4] it was 0.4 µg/mL (≈ 1.24 µM); in series [8], 0.9 µg/mL (≈ 2.79 µM); in series [10], 6.2 µg/mL (≈ 19.2 µM); in series [13], 6.4 µg/mL (≈ 19.8 µM). Besides, in series [7], the logP was found to be 1.67.
Take `N#Cc1c(F)c(F)c2c(C(=O)c3ccc(Cl)cc3)c3n(c(=N)c2c1F)CCN3`: the IC50 in [1] was found to be 4.9 µg/mL (≈ 12.2 µM); in [4] it was 1 µg/mL (≈ 2.48 µM); in series [8] it was 0.5 µg/mL (≈ 1.24 µM); in series [10], 34.5 µg/mL (≈ 85.7 µM); in series [13], 17.7 µg/mL (≈ 43.9 µM). Further, the logP in series [7] is 3.36.
As to `Cc1ccc(C(=O)c2c3n(c(=N)c4c(Cl)c(C#N)c(Cl)c(Cl)c24)CCCN3)cc1`, the IC50 is more than 1000 µg/mL in series [1]; 9.3 µg/mL (≈ 20.9 µM) in series [4]; 58.2 µg/mL (≈ 131 µM) in [8]; 826 µg/mL (≈ 1850 µM) in series [10]; 277 µg/mL (≈ 621 µM) in [13]. The logP in series [7] came out at 4.61.
As to `COc1ccc(C(=O)c2c3n(c(=N)c4c(Cl)c(C#N)c(Cl)c(Cl)c24)CCO3)cc1`, the IC50 worked out at 11 µg/mL (≈ 24.5 µM) in series [1]; 0.8 µg/mL (≈ 1.78 µM) in [4]; 24.2 µg/mL (≈ 53.9 µM) in series [8]; 32.2 µg/mL (≈ 71.8 µM) in series [10]; 2.7 µg/mL (≈ 6.02 µM) in series [13]. In addition, the logP in series [7] is 3.39.
With `N#Cc1c(F)c(Cl)c2c(C(=O)c3ccc(Cl)cc3)c3n(c(=N)c2c1F)CCCN3`, the IC50 is 2.8 µg/mL (≈ 6.46 µM) in series [1]; 0.3 µg/mL (≈ 0.692 µM) in [4]; 0.2 µg/mL (≈ 0.462 µM) in [8]; 17.1 µg/mL (≈ 39.5 µM) in [10]; 2.1 µg/mL (≈ 4.85 µM) in series [13]. For the same compound, in series [7], the logP turned out to be 4.08.
With `O=P1(N(CCCl)CCCl)NCCCO1` (centres undefined) [CYCLOPHOSPHAMIDE ANHYDROUS], the inhibition in vivo at 20 mg/kg in series [12] amounted to 81.7%; in [23], 56.2%.
